Screens (PubChem BioAssay)
Most compounds without a hit are left out; they make up all but 1.9% or so of the library.
UCH37 inh – inhibitors of human deubiquitinating enzyme UCH37; inhibition, % (no concentration beside the values); 0.33% of 330,000 active; Q9Y5K5; purified proteasome/UCH37, Ub-AMC cleavage fluorescence;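 active = mean inhibition over replicate wells above about 20%, limit read from the data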;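 note: 0% = compound-free wells with enzyme and 100% = wells lacking proteasome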
Target sequence (Q9Y5K5 whole entry, looked up): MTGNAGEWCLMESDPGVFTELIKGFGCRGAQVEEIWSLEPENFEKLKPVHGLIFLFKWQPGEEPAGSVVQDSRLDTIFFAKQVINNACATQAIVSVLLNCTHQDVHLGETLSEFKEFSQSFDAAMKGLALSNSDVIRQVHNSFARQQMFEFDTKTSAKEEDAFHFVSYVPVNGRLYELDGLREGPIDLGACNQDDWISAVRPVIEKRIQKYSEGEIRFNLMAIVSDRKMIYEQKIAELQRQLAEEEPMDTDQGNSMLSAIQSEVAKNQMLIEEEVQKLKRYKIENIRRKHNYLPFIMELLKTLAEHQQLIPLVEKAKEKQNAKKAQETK
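Reagent: Ub-AMC substrate; assay system: Proteasome-associated human UCH37 deubiquitinase; controls: no-proteasome and no-compound wells; read-out: % inhibition of Ub-AMC cleavage fluorescence; timing: 30 min preincubation with enzyme, 25 min cleavage at room temperature; signal: AMC fluorescence from Ub-AMC cleavage, excitation 355 nm, emission 460 nm; buffer or medium: Tris-HCl pH 7.4 plus ovalbumin, ATP-MgCl2, DTT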
Rce1 inh – blocks yeast Ras-converting enzyme; Q03530; yeast membranes, quenched prenylated peptide cleavage fluorescence; calls only; 0.27% of 290,000 active; AID 2563;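 active = fall in fluorescence gain of 50% or more versus controls, with final raw signal at or below 3038400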;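 note: plate controls were neutral control wells for no effect and wells lacking membranes for full effect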
Target sequence (Q03530 whole entry, looked up): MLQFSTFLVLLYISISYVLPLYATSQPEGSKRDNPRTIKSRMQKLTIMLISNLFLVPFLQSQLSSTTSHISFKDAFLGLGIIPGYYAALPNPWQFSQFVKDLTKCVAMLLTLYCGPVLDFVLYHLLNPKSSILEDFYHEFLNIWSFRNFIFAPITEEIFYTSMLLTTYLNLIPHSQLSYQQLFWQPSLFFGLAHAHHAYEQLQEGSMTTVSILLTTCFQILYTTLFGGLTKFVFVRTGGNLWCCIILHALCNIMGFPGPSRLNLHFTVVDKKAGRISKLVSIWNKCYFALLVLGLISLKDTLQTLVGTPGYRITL
PG9 binder – small molecules binding HIV-1 gp120 antibody PG9; 0.43% of 360,000 active; inhibition, % at 6.7 µM; TR-FRET gp120-PG9 antibody binding; in the data active = inhibition above about 8.5%
Rev-erbA mod – modulators of human Rev-erb alpha DNA binding | Rev-erbα–FITC-DNA binding, fluorescence polarization, 90 min | activity, % at 10 µM | 0.79% of 370,000 active;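 active = activity above about 14%, limit read from the data; passing the limit was not always enough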;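 note: 0% = DMSO wells with 35 nM protein and 100% = DMSO wells with 750 nM protein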
beta cell repl – induces beta-cell replication in MIN6 cells; MIN6 cells proliferation, ATPlite luminescence, 48 h; cells starved in 0.2% serum; 100% = growth in 10% serum; proliferation, % at 10 µM; 0.29% of 330,000 active; AID 2380;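 active = compounds whose signal lies at least 3.5 SD above the mean of all wells on their plate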;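 note: 0% = DMSO-treated cells in low-serum medium and 100% = 10% serum control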
Yeast superoxide – lowers age-related superoxide in aged yeast cells | S. cerevisiae aged cells, superoxide DHE fluorescence; active compounds read low | superoxide response (% of plate mean), % at 10 µM | AID 2690 | 0.18% of 330,000 active;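 active = superoxide response under a set limit, about three screen SD below normal, cut at about 65% in these data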;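 note: yeast aged for seven days with compound at 30 °C before DHE staining; 100% = average MFI of all compound-treated wells on the plate with controls excluded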
NR1D1 mod conf – confirmation of modulators of human Rev-erb alpha DNA binding; 61% of 3,000 active; activation, % at 25 µM; Rev-erb alpha FITC-DNA binding, fluorescence polarization, 90 min; AID 1259319; shares compounds with Rev-erbA mod;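 active = activation at or above a set limit, or at least 3 SD above the negative control mean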;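 note: 0% = 35 nM protein with DMSO and 100% = 750 nM protein high control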
RORg DNA counter – RORgamma DNA-binding activity, dose-response counter-screen; purified RORgamma protein-FITC-DNA binding, fluorescence polarization; shares compounds with Rev-erbA mod; IC50, µM; 8% of 910 active;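 active = Compounds whose fitted half-maximal concentration for disrupting protein-DNA binding is below 10 micromolar; the record names Rev-erb in its text, so the target is in doubt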
* hit, by the source's call; i = inactive; / = no result given.

SMILES | UCH37 inh | Rce1 inh | PG9 binder | Rev-erbA mod | beta cell repl | Yeast superoxide | NR1D1 mod conf | others
O=c1c2cnn(-c3ccccc3)c2nc(-c2cccs2)n1-c1ccc(Br)cc1 | -7.0 | i | -0.8 | 38.0* | 0.4 | 95.8 | 4.0
O=c1[nH]c(=S)c2[nH]c(=S)n(-c3ccccc3)c2[nH]1 | 15.2 | / | -2.7 | 15.2* | / | / | 0.4
COc1ccc2c(=O)c3c(=O)n(CCc4ccccc4)c(C(C)C)nc3oc2c1 | -0.1 | i | -1.1 | 24.6* | -0.9 | 107.6 | 0.6
CN1C(=O)CSC1=NC12CC3CC(CC(C3)C1)C2 | 4.8 | i | 2.0 | 11.3 | -2.2 | 104.0 | /
COc1ccc(/C=C2/SC(=O)N(CCC(=O)Nc3ccccc3)C2=O)cc1OC | 4.9 | i | -37.4 | 23.9* | -2.3 | 97.7 | 31.2* | RORg DNA counter=>40
COc1ccc(-c2cc(C(F)(F)F)c(C#N)c(SCC(=O)Nc3nc(C)co3)n2)cc1 | -196.4 | i | / | 46.8* | -5.0 | 111.5 | 42.9* | RORg DNA counter=>40
Fc1cccc(CSc2ncnc3c2oc2ccccc23)c1 | 5.7 | i | -1.3 | 122.2* | 3.0 | 117.2 | 153.9* | RORg DNA counter=6.31*
CCOC(=O)c1cnc2c(-c3ccc(Cl)cc3)c(C)nn2c1N | -42.2 | / | -2.4 | -1.4 | -0.7 | 113.4 | /
CC1=CCC(C(=O)NN=Cc2cccs2)C(c2ccc(F)cc2)C1 (stereo not given) | 1.4 | / | / | / | / | / | /
CCc1cc(C(=O)NN=Cc2ccc(O)cc2O)c2ccccc2n1 | 2.5 | / | / | / | / | / | /
Cc1cc(NC(=O)CSc2nc3ccsc3c(=O)n2CCCCC(=O)O)no1 | 0.2 | i | 0.9 | 0.5 | -1.4 | 122.2 | /
O=C(NN=C/C=C/c1ccccc1)C1CC1(c1ccccc1)c1ccccc1 (stereo not given) | 4.5 | / | / | / | / | / | /
CCn1c(/C=C/Nc2ccccc2)[n+](CC)c2ccc(Cl)cc21 | 14.6 | i | -0.5 | 1.4 | -0.1 | 88.1 | /
Cc1ccc2c(c1)sc(=NC(=O)c1cccs1)n2C | -47.7 | i | 0.3 | 43.0* | -5.7 | 101.4 | 10.2
CN(C)c1ccc(-c2nnn(CC(=O)NCc3ccc4c(c3)OCO4)n2)cc1 | -9.3 | i | 7.0 | 14.9* | 4.4 | 102.0 | 6.6
Fc1ccccc1Oc1nc(-c2ccncc2)nc2ccccc12 | -2.1 | i | 0.1 | 32.8* | -0.4 | 95.6 | 15.0
Cc1ccc(C=NNc2ccc(C(=O)O)cc2)s1 | 11.5 | / | / | / | / | / | /
COc1ccc(-c2nc(-c3ccc(Br)o3)no2)cc1OC | 6.1 | i | -2.1 | 4.2 | -1.7 | 95.2 | /
CCOC(=O)c1cc(-c2cc3ccccc3o2)nc2c1c(=O)[nH]c(=O)n2CCOC | -383.4 | i | -0.2 | 27.2* | 3.6 | 90.7 | 8.8
Cc1cccc2c1[nH]c1nc(NN=Cc3ccco3)nnc12 | 0.8 | / | / | / | / | / | /
CCc1nnc(NC(=O)CSc2nc3c(cc2C#N)CCC3)s1 | 2.0 | i | 1.1 | 28.6* | -2.9 | 96.5 | 30.9*
CC12OC1C1(O)CCCC1=CC2=O (stereo not given) | / | i | / | / | -7.1 | 99.7 | /
CCOC(=O)c1sc(-c2ccc(F)cc2)cc1N | -13.5 | i | 1.7 | -1.1 | 0.1 | 116.6 | /
Cc1ccc(C)c(Nc2nc3c(S(=O)(=O)c4ccccc4)nnn3c3ccccc23)c1 | -491.3 | i | 1.2 | 63.3* | -1.1 | 96.2 | 32.8* | RORg DNA counter=>40
CCn1c(/C=C/c2c(C)[nH]c3ccccc23)nc2ccccc2c1=O | -118.8 | i | -0.8 | 58.6* | 0.0 | 98.7 | 29.1*
SMILES | UCH37 inh | Rce1 inh | PG9 binder | Rev-erbA mod | beta cell repl | Yeast superoxide | NR1D1 mod conf | others
Cc1ccc2nc(/C(C#N)=C/c3ccc(-c4ccccc4C(=O)O)o3)[nH]c2c1 | 18.5 | i | -17.6 | 40.7* | -3.4 | 89.3 | 30.7* | RORg DNA counter=>40
CCOC(=O)C1C(=O)CC(C)(O)C(C(=O)OCC)C1c1ccc(F)cc1 (stereo not given) | 5.5 | i | -0.9 | -5.1 | -0.3 | 92.1 | /
COc1ccc(S(=O)(=O)N2CCCCCC2)cc1C(=O)Nc1ccccn1 | -2.8 | i | 0.5 | 46.5* | -2.0 | 105.0 | 15.0
O=C1CCCN1CCCNc1nc2c(S(=O)(=O)c3ccc(Br)cc3)nnn2c2ccccc12 | -313.7 | i | 1.5 | 30.6* | -0.2 | 95.2 | 5.9
CN(C)/C=N/c1c(C#N)cnn1-c1nc2ccccc2s1 | / | i | 1.7 | 49.8* | -2.2 | 94.4 | 19.3*
O=C(COc1ccc(/C=N/NC(=O)c2cc3ccccc3o2)cc1Br)Nc1ccccc1 | / | i | -63.3 | 19.3* | -4.4 | 115.6 | 25.8*
Cn1c(=O)c2c(-c3ccc(OC(F)F)cc3)cc(-c3ccccc3)nc2n(C)c1=O | 0.4 | i | / | / | -1.6 | 92.1 | /
CCOC(=O)/C(C#N)=C\c1ccc(OCC(=O)Nc2ccc(C)cc2C)c(OC)c1 | -35.3 | i | 2.3 | 27.6* | -1.0 | 98.4 | 20.9*
CSc1nnc2c3ccccc3n(CCc3ccccc3)c2n1 | 1.8 | i | 3.4 | 12.6 | -4.5 | 87.4 | /
O=C(Nc1cccnc1)C1CC(c2ccc(Cl)c(Cl)c2)=NO1 (stereo not given) | -0.2 | i | -0.2 | 0.0 | -2.7 | 96.3 | /
CCOC(=O)/C(C#N)=C/Nc1ccsc1C(=O)OC | -70.9 | i | 0.9 | 22.5* | 7.3 | 103.3 | 10.7
COC(=O)Cn1c(=NC(=O)c2cccc(OC)c2)sc2cc(OC)ccc21 | -293.3 | i | 0.0 | 31.0* | 1.7 | 99.5 | 22.9*
Cc1cc(NC(=O)c2ccc(S(=O)(=O)N3CCOCC3)cc2)nc2c1c(=O)oc1ccccc12 | -1.4 | i | -1.5 | 36.2* | -0.7 | 112.5 | 16.3
O=c1[nH]c(=O)c2[nH]c(=O)n(-c3ccccc3)c2[nH]1 | -0.3 | / | -1.9 | -2.2 | / | / | /
O=C(CNc1ccc2ccccc2c1)NN=Cc1ccc(OC(=O)/C=C/c2ccco2)cc1 | 1.6 | / | / | / | / | / | /
CCOc1ccc(-c2noc(-c3cccnc3)n2)cc1OCC | 0.9 | i | -1.8 | 0.9 | 3.0 | 94.9 | /
O=C(COc1cccc(Br)c1)NN=C1CCCc2ccccc21 | 1.8 | / | / | / | / | / | /
Cc1ccc2cc(CCNC(=O)C(=O)c3c(C)[nH]c4ccccc34)c(=O)[nH]c2c1 | 3.3 | / | 0.9 | 3.5 | -1.3 | 97.5 | /
CCOC(=O)c1nn2c(C(F)(F)F)cc(-c3ccc(OC)cc3)nc2c1Br | -17.7 | i | -1.2 | 40.6* | -0.5 | 110.2 | 4.9
COc1ccc(-c2cc3nc[nH]c(=O)c3s2)cc1 | -323.4 | i | 1.1 | 41.6* | -5.1 | 97.7 | 14.9
COc1cc(-c2nnc(SCC(=O)c3ccccc3)o2)cc(OC)c1OC | 1.0 | i | -2.0 | -3.4 | -2.1 | 113.3 | /
CCN1C(=O)[C@H]2[C@@H](c3ccc(-c4cccc(Cl)c4)c(OC)c3)N[C@@](Cc3ccccc3)(C(=O)OC)[C@H]2C1=O | 4.1 | i | 0.2 | 3.8 | -6.7 | 100.9 | /
